From PubChem BioAssay
SR-BI uptake up – activators of SR-BI mediated DiI-HDL uptake, primary screen, ldlA[mSR-BI] CHO cells, DiI fluorescence; 320,000 tested, 0.096% active; activation, % at 12.5 µM; 3 h; 100 = double the neutral-control signal; AID 504775, 2011;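 active = mean replicate activation of at least 60% and every replicate at or above 60%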;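 also: 0% = median plate neutral-control signal and 100% = twice that signal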
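Test system: SR-BI-overexpressing, LDLR-lacking CHO cells. Measured by: DiI fluorescence, bottom read. Medium: Ham's F12 with 0.5% BSA, HEPES 25 mM, pH 7.4. Timing: 3 h uptake period with compound, 37 °C.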
SR-BI DiI inh – inhibitors of SR-BI mediated HDL lipid uptake, primary screen, ldlA[mSR-BI] cells, fluorescence, single point; Scavenger receptor class B member 1 (Mus musculus), Q61009; ldlA[mSR-BI] CHO cells, DiI-HDL uptake fluorescence, 3 h; inhibition, % at 12.5 µM; 320,000 tested, 0.96% active; AID 488896, 2010;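 active = mean replicate inhibition of at least 70% and a set share of replicates each scoring 70 or more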;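 also: 0% = median of neutral control wells and 100% = median of positive control wells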
NSD2 inh – NSD2 histone methyltransferase inhibitors, primary screen, biochemical, AlphaScreen, single concentration, set 2; Histone-lysine N-methyltransferase NSD2 (Homo sapiens), O96028; NSD2 peptide methylation, 120 min; inhibition, % at 12.5 µM; 310,000 tested, 0.54% active; AID 743445, 2014
dFosB act – activators of delta FosB homodimer, primary screen, biochemical, fluorescence polarization, TAMRA-CDK5 oligo, single point; Protein FosB (Mus musculus), P13346; purified delta FosB; percent of positive-control signal above neutral wells; activation, % at 25 µM; 340,000 tested, 0.99% active; AID 493131, 2011;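 active = mean activation above about 17%, with every replicate also reaching it, limit read from the data, passing the limit was not always enough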
CDK5 inh – inhibitors of human CDK5/p35 kinase, primary screen, biochemical, single concentration; 330,000 tested, 0.01% active; Cyclin-dependent kinase 5 (Homo sapiens) + Cyclin-dependent kinase 5 activator 1 (Homo …; Recombinant CDK5/p35, ADP-Glo luminescence, 60 min; inhibition, % at 10 µM;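 active = highest replicate inhibition of at least 50% and at least 75% of replicates reaching 50%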;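 also: plate controls were DMSO neutral control for no effect and GW8510 at 10 µM for full effect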
DYRK1A inh – rat Dyrk1A kinase inhibitors, primary screen, biochemical, single point, plate reader | ADP-Glo luminescence, NFATc1 peptide | AID 504441, 2011 | 310,000 tested, 0.43% active | inhibition, % at 12.5 µM | Dual specificity tyrosine-phosphorylation-regulated kinase 1A (Rattus norvegicus), Q63470;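 also: plate controls were vehicle with enzyme for no effect and no enzyme for full effect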
Numbers without * were called inactive; . = no result given. Sampled rows, rich in hits. Any-hit rate of the full collection: about 2.5%. Rule as the data show it, unless noted: active = inhibition above about 50%; inactive = the rest.

SMILES	SR-BI uptake up	SR-BI DiI inh	NSD2 inh	dFosB act	CDK5 inh	DYRK1A inh
Cc1cccc(Nc2nc(-c3sc(C)nc3C)cs2)c1	-85	85*	-4	-3	0	-6
Cc1nnc(SCC(=O)NC2CCS(=O)(=O)C2)n1Cc1ccccc1 (centres undefined)	66*	-66	.	-1	0	-4
COc1ccc2oc(C(=O)OCC(=O)NCc3ccco3)c(C)c2c1	-4	4	1	-7	-1	7
COc1ccc(Cl)cc1S(=O)(=O)NC(C)C(=O)NCCCN1CCOCC1 (centres undefined)	.	.	-1	.	.	.
CCn1c(SCC(=O)N2CCCC2=O)nnc1-c1cccs1	96*	-96	0	-1	1	0
COc1ccc(/C=C(\NC(=O)c2ccccc2)C(=O)N/N=C/c2sccc2C)cc1	-48	48	0	11	-2	3
CN(C)CCOC1c2ccccc2CCc2ccc3ccccc3c21 (centres undefined)	436*	-436	18	-5	0	9
COc1cc(CNc2nc(C)c([N+](=O)[O-])c(C)c2C#N)cc(OC)c1	-76	76*	-3	-3	1	-2
C#CCOCCOCCOCCNc1nc(N2CCN(C(=O)[C@H](CCCCN)n3cc([C@@H](N)CC(C)C)nn3)CC2)nc(N2CCN(C(=O)[C@H](Cc3cc4ccccc4[nH]3)n3cc([C@@H](N)Cc4ccc(O)cc4)nn3)CC2)n1	34	-34	.	59*	11	8
CC1CCN(C(=O)Cn2nnc(-c3cccs3)n2)CC1	19	-19	0	1	-4	-2
COc1cc(NC(=O)c2cccc([N+](=O)[O-])c2)ccc1NC(=O)c1ccco1	-89	89*	1	-3	0	1
CCCCCCCCCCCCCCCC[n+]1ccc(C(N)=O)cc1	-5	5	4	45*	3	1
C=CCOC(=O)C1=C(C)NC(=S)NC1/C=C/c1ccccc1 (centres undefined)	-82	82*	3	-6	2	8
CCCN(CC(=O)Nc1ccccc1OC)C(=O)CN1C(=O)NC(C)(C)C1=O	.	.	2	.	.	.
Cc1ccc(C)c(S(=O)(=O)N2CCN(C(=O)CCCc3c[nH]c4ccccc34)CC2)c1	-67	67	0	-13	-1	-4
CCOc1cc(/C=N/NC(=O)c2nnn(-c3nonc3N)c2C)ccc1OCc1ccc(F)cc1	.	58	0	16	0	-3
CC1CC(=O)c2c(cc3c(-c4c(O)cc(O)c5c(O)c6c(cc45)OC(C)CC6=O)c(O)cc(O)c3c2O)O1 (centres undefined)	-117	117*	.	-46	-1	2
Cc1cc(N/N=C/c2ccccc2O)nc(-c2ccccc2O)n1	-14	14	-1	3	0	2
CCOC(=O)c1cc2c(c(CCO)n1)[C@H](CCO)N(S(=O)C(C)(C)C)C2 (some centres undefined)	-9	9	.	0	-1	.
Nc1nc(Nc2cccc(F)c2)nc(NCc2ccco2)c1[N+](=O)[O-]	-27	27	0	23*	4	3
C[C@@H]1[C@H](c2ccccc2)OC(O)([C@H](Cc2ccccc2)NC(=O)OC(C)(C)C)CN1C (some centres undefined)	.	.	1	.	.	.
O=C(NN=Cc1c(O)ccc2ccccc12)c1ccncc1	-97	97*	2	8	1	17
O=C(Nc1cccc(-c2cn3c(n2)SCC3)c1)c1ccc2c(c1)OCO2	-60	60	-1	-1	0	.
CCCc1c(C(=O)N/N=C/c2ccc(C)o2)nnn1-c1nonc1N	.	.	6	.	.	.
CCOC(=O)Nc1sc(C)nc1-c1ccccc1	-20	20	-2	-1	-2	-9
SMILES	SR-BI uptake up	SR-BI DiI inh	NSD2 inh	dFosB act	CDK5 inh	DYRK1A inh
CCOC(=O)N1CCN(C2=C(NS(=O)(=O)c3ccc(C)cc3)C(=O)c3ccccc3C2=O)CC1	-13	13	64*	-9	0	-4
O=C(COC(=O)c1cc(Cl)nc(Cl)c1)NC1CCCCC1	.	.	-1	.	.	.
Cc1cc(-c2ccccc2)nc(N/N=C/c2ccc(O)cc2)n1	-79	79*	.	-10	0	-22
CCN(C(=O)COC(=O)c1ccccc1SCC(=O)N1CCCC1)C1CCS(=O)(=O)C1 (centres undefined)	-6	6	-1	0	-3	13
COc1ccc(C2C(C)C(=O)C(C)C(c3ccc(OC)cc3)N2N=O)cc1 (centres undefined)	-12	12	0	-6	1	1
COc1cc(C(=O)NCCC(C)C)ccc1OCc1ccc(Cl)cc1Cl	-82	82*	0	-2	-1	-4
Cc1ccc(NC(=O)/C(=C\c2ccc([N+](=O)[O-])cc2)NC(=O)c2ccccc2)cc1	-22	22	4	10	2	-6
CCN(CC)CCCNC(=O)c1cc2nc3c(c(C(F)(F)F)n2n1)CCc1ccccc1-3	-15	15	13	-12	-1	-3
O=C(O)c1cccc(Nc2ccncc2[N+](=O)[O-])c1	12	-12	-3	0	0	4
CN(C(=O)c1ccc(NC(=O)Cc2cccc(NC(=O)C3CCN(C(=O)CCc4ccccc4)CC3)c2)cc1)C1CCCC1	-71	71*	.	-9	0	7
CCCN(CCC)c1ccc(/C=C/c2ccc3cc(OCC)ccc3n2)cc1	-71	71*	5	-5	0	-4
OC(COc1ccc(F)cc1Cl)CN1CCC(Cc2ccccc2)CC1 (centres undefined)	.	.	0	-6	1	51*
Cc1ccc(C)c(Nc2cc(C)nc3ncnn23)c1	192*	-192	1	-2	0	-4
CCCCN(C)c1c(C)nc2ccc(C(=O)N3CCN(C(C)=O)CC3)cn12	.	.	-2	.	.	.
Cc1cccc(/C=N\NC(=O)c2ccc(Cl)cc2)c1O	-141	141*	-1	13	2	6
O=C(Nc1cccc(-c2csc(Nc3ccc(Cl)cc3)n2)c1)c1ccccc1	-98	98*	.	-6	3	1
CCOC(=O)c1c(C)oc2c1c(CN1CCN(C(=O)OCC)CC1)c(O)c1ccccc12	-14	14	0	-9	1	.
COc1ccc(NC(=O)CS(=O)(=O)c2cn(CC(=O)N3CCCC3)c3ccccc23)c(OC)c1	-28	28	0	-1	1	.
